# Laboratory results from ChEMBL document CHEMBL1135409, “Structure-activity relationships of a novel class of endothelin-A receptor antagonists and discovery of potent and selective receptor antagonist, 2-(benzo[1,3]dioxol-5-yl)-6-isopropyloxy-4-(4-methoxyphenyl)-2H-chromene-3-carboxylic acid (S-1255). 1. Study on structure-activity relationships and …” (J Med Chem, 2002).
# Molecular target: T1, Endothelin receptor type B (Sus scrofa, UniProt P35463)
# T1 sequence (P35463 whole entry): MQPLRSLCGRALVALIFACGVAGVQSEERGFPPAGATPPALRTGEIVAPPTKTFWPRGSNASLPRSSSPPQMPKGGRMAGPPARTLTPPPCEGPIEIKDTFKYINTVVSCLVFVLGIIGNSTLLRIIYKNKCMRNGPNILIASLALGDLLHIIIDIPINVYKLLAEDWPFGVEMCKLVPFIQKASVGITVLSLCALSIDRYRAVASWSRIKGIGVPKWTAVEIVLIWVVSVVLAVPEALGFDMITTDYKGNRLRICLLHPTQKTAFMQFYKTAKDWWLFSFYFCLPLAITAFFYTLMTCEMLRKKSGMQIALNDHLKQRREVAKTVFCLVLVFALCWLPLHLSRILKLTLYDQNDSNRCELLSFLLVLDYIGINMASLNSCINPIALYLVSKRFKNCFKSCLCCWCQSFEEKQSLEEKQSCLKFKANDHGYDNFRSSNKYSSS
# Assay: Binding affinity to endothelin B receptor measured by inhibition of [125I]ET-3 binding recombinant pig ET-B receptor expressed in COS-7 cells
# Type: cell-based
# Procedure, shortened: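 COS cells transfected with porcine ETB cDNA, in Hank's solution with 20 mM HEPES and protease inhibitors. Stopped by filtration on GF/C filters presoaked in 1% polyethylenimine, washed with 50 mM Tris-HCl pH 7.4, then counted. Nonspecific binding taken with 0.1 μM ET-3.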
row,IC50,SMILES
1,6.4 µM,COC1=C(C(=O)O)C(c2ccc3c(c2)OCO3)Oc2ccc(OC(C)C)cc21 (stereo not given)
2,2.8 µM,CCOC1=C(C(=O)O)C(c2ccc3c(c2)OCO3)Oc2ccc(OC(C)C)cc21 (stereo not given)

# The next lines start with the compound.
row,SMILES,IC50
1,CCCCOC1=C(C(=O)O)C(c2ccc3c(c2)OCO3)Oc2cccc(OCCC)c21 (stereo not given),6 µM
2,CCCCCOC1=C(C(=O)O)C(c2ccc3c(c2)OCO3)Oc2ccccc21 (stereo not given),1.1 µM
3,CCCCOc1ccc2c(c1)C(c1ccc3c(c1)OCO3)=C(C(=O)O)C(c1ccc(OC)cc1OC)O2 (stereo not given),0.035 µM
4,CCCCOc1ccc(C2Oc3ccc(OCCCC)cc3C(c3ccc4c(c3)OCO4)=C2C(=O)O)cc1 (stereo not given),3.6 µM
5,CCCOC1=C(C(=O)O)C(c2ccc3c(c2)OCO3)Oc2ccccc21 (stereo not given),10 µM
6,CCCCOc1ccc2c(c1)C(c1ccc3c(c1)OCO3)=C(C(=O)O)C(c1ccc(OC)cc1)O2 (stereo not given),0.043 µM
7,COc1ccccc1C1=C(C(=O)O)C(c2ccc3c(c2)OCO3)Oc2ccccc21 (stereo not given),31 µM
8,CCCCOc1ccc2c(c1)C(c1ccc3c(c1)OCO3)=C(C(=O)O)C(c1ccc(OC)c(OC)c1)O2 (stereo not given),0.4 µM
9,COc1ccc([C@@H]2c3cc(OC(C)C)ccc3O[C@H](c3ccc4c(c3)OCO4)[C@H]2C(=O)O)cc1,3.4 µM
10,CC(C)Oc1ccc2c(c1)C(c1ccc(OCc3ccccc3)cc1)=C(C(=O)O)C(c1ccc3c(c1)OCO3)O2 (stereo not given),0.6 µM
11,COc1cccc(C2=C(C(=O)O)C(c3ccc4c(c3)OCO4)Oc3ccccc32)c1 (stereo not given),2.8 µM
12,Cc1ccc(C2=C(C(=O)O)C(c3ccc4c(c3)OCO4)Oc3ccccc32)cc1 (stereo not given),6.9 µM
13,CCCCOc1ccc2c(c1)C(c1ccc3c(c1)OCO3)=C(C(=O)O)C(c1ccccc1OC)O2 (stereo not given),0.76 µM
14,COc1ccc(CCOC2=C(C(=O)O)C(c3ccc4c(c3)OCO4)Oc3ccc(OC(C)C)cc32)cc1 (stereo not given),0.2 µM
15,CC(C)Oc1ccc2c(c1)C(c1ccc(O)cc1)=C(C(=O)O)C(c1ccc3c(c1)OCO3)O2 (stereo not given),4.8 µM
16,CC(C)c1ccc(C2=C(C(=O)O)C(c3ccc4c(c3)OCO4)Oc3ccccc32)cc1 (stereo not given),2.1 µM

# System: not listed separately
# Assay: Ratio of inhibitory concentrations at ET-B receptor relative to that of ET-A receptor
row,Ratio,SMILES
1,1900,CCCCOC1=C(C(=O)O)C(c2ccc3c(c2)OCO3)Oc2ccc(OC(C)C)cc21 (stereo not given)
2,840,CCCCC1=C(C(=O)O)C(c2ccc3c(c2)OCO3)Oc2ccc(OC(C)C)cc21 (stereo not given)
3,700,COC1=C(C(=O)O)C(c2ccc3c(c2)OCO3)Oc2ccc(OC(C)C)cc21 (stereo not given)

# Molecular target: T2, Endothelin-1 receptor (Rattus norvegicus, UniProt P26684)
# T2 sequence (P26684 whole entry): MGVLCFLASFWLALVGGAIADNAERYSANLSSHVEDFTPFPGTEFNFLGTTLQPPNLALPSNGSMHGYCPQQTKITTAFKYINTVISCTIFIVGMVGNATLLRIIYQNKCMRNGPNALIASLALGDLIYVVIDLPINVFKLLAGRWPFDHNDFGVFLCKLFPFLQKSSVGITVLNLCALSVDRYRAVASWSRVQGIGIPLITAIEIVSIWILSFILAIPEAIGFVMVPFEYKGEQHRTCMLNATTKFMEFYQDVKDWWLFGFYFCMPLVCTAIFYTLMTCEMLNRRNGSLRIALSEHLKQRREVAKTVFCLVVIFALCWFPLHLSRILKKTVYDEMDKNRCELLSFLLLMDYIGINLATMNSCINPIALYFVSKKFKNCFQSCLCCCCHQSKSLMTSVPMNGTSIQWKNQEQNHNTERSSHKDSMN
# Assay: Binding affinity for endothelin A receptor by inhibition of [125I]ET1 binding in rat aorta smooth muscle cells
# Type: tissue-based
row,IC50,SMILES
1,0.077 µM,CCCC[C@@H]1c2cc(OC(C)C)ccc2O[C@H](c2ccc3c(c2)OCO3)[C@H]1C(=O)O
2,0.0018 µM,COc1ccc(C2=C(C(=O)NS(C)(=O)=O)C(c3ccc4c(c3)OCO4)Oc3ccc(OC(C)C)cc32)cc1 (stereo not given)
3,0.048 µM,CCCCC1=C(C(=O)NS(C)(=O)=O)C(c2ccc3c(c2)OCO3)Oc2ccc(OC(C)C)cc21 (stereo not given)
4,0.018 µM,CCCCC1=C(c2nnn[nH]2)C(c2ccc3c(c2)OCO3)Oc2ccc(OC(C)C)cc21 (stereo not given)
5,0.00033 µM,C=CCCCOC1=C(C(=O)O)C(c2ccc3c(c2)OCO3)Oc2ccc(OC(C)C)cc21 (stereo not given)
6,0.0091 µM,COC1=C(C(=O)O)C(c2ccc3c(c2)OCO3)Oc2ccc(OC(C)C)cc21 (stereo not given)
7,> 10 µM,CCCCC1=C(C(=O)OC)C(c2ccc3c(c2)OCO3)Oc2ccc(OC(C)C)cc21 (stereo not given)
8,0.0022 µM,CCOC1=C(C(=O)O)C(c2ccc3c(c2)OCO3)Oc2ccc(OC(C)C)cc21 (stereo not given)
9,0.003 µM,CC(C)Oc1ccc2c(c1)C(c1ccccc1)=C(C(=O)O)C(c1ccc3c(c1)OCO3)O2 (stereo not given)
10,> 10 µM,COC(=O)C1=C(c2ccc(OC)cc2)c2cc(OC(C)C)ccc2OC1c1ccc2c(c1)OCO2 (stereo not given)
11,0.008 µM,CC(C)Oc1ccc2c(c1)C(c1ccc(F)cc1)=C(C(=O)O)C(c1ccc3c(c1)OCO3)O2 (stereo not given)
12,0.41 µM,CCCCC1=C(C(N)=O)C(c2ccc3c(c2)OCO3)Oc2ccc(OC(C)C)cc21 (stereo not given)
13,0.00032 µM,COc1ccc(CC2=C(C(=O)O)C(c3ccc4c(c3)OCO4)Oc3ccc(OC(C)C)cc32)cc1 (stereo not given)

# The remaining lines, values behind:
row,SMILES,IC50
1,CCCCCOC1=C(C(=O)O)C(c2ccc3c(c2)OCO3)Oc2ccccc21 (stereo not given),0.029 µM
2,CCCCOc1ccc2c(c1)C(c1ccc3c(c1)OCO3)=C(C(=O)O)C(c1ccc(OC)cc1OC)O2 (stereo not given),0.018 µM
3,CCCCOc1ccc(C2Oc3ccc(OCCCC)cc3C(c3ccc4c(c3)OCO4)=C2C(=O)O)cc1 (stereo not given),5.2 µM
4,CCCOC1=C(C(=O)O)C(c2ccc3c(c2)OCO3)Oc2ccccc21 (stereo not given),0.16 µM
5,COc1ccccc1C1=C(C(=O)O)C(c2ccc3c(c2)OCO3)Oc2ccccc21 (stereo not given),2.2 µM
6,COc1ccc(C2=C(C(N)=O)C(c3ccc4c(c3)OCO4)Oc3ccc(OC(C)C)cc32)cc1 (stereo not given),0.63 µM
7,CCCCOc1ccc2c(c1)C(c1ccc3c(c1)OCO3)=C(C(=O)O)C(c1ccc(OC)c(OC)c1)O2 (stereo not given),0.81 µM
8,COc1ccc([C@@H]2c3cc(OC(C)C)ccc3O[C@H](c3ccc4c(c3)OCO4)[C@H]2C(=O)O)cc1,0.0013 µM
9,CC(C)Oc1ccc2c(c1)C(c1ccc(OCc3ccccc3)cc1)=C(C(=O)O)C(c1ccc3c(c1)OCO3)O2 (stereo not given),0.0063 µM
10,COc1cccc(C2=C(C(=O)O)C(c3ccc4c(c3)OCO4)Oc3ccccc32)c1 (stereo not given),0.7 µM
11,COc1ccc(C2=C(C(=O)O)C(c3ccc4c(c3)OCO4)Oc3ccc(OC(C)C)cc32)cc1 (stereo not given),0.00051 µM
12,Cc1ccc(C2=C(C(=O)O)C(c3ccc4c(c3)OCO4)Oc3ccccc32)cc1 (stereo not given),0.53 µM
13,CCCCOc1ccc2c(c1)C(c1ccc3c(c1)OCO3)=C(C(=O)O)C(c1ccccc1OC)O2 (stereo not given),0.13 µM
14,COc1ccc(CCOC2=C(C(=O)O)C(c3ccc4c(c3)OCO4)Oc3ccc(OC(C)C)cc32)cc1 (stereo not given),0.003 µM
15,CC(C)Oc1ccc2c(c1)C(c1ccc(O)cc1)=C(C(=O)O)C(c1ccc3c(c1)OCO3)O2 (stereo not given),0.0041 µM
16,CC(C)c1ccc(C2=C(C(=O)O)C(c3ccc4c(c3)OCO4)Oc3ccccc32)cc1 (stereo not given),0.083 µM
